The record followed here is ChEMBL document CHEMBL3286292, “Synthesis and antimicrobial activity of amine linked bis- and tris-heterocycles” (2014).

Common to all, as to type: functional
Assay [1] concerns Staphylococcus aureus. In words: Antibacterial activity against Staphylococcus aureus assessed as growth inhibition at 25 ug/well after 24 hrs by agar well diffusion method. Conditions: for zone of inhibition at 25 µg/disc: read-out: DIZ. The method, boiled down: (§1)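 Agar well diffusion on […] swabbed with a 24 h broth culture. Samples were dissolved in DMSO and loaded at three per-well amounts into 6 mm wells. Incubation was 37 °C for 24 h, then inhibition zone diameter was read in mm. DMSO served as the negative control. Runs were in duplicate and averaged.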
Background: In agar diffusion tests the substance spreads into inoculated agar from a disc or well.

Assay [2] has as its system Staphylococcus aureus. Briefly: Antibacterial activity against Staphylococcus aureus assessed as growth inhibition at 50 ug/well after 24 hrs by agar well diffusion method. Conditions: for zone of inhibition at 50 µg/disc: read-out: DIZ. The method, boiled down:
as §1

In assay [3] the test system is Staphylococcus aureus. Briefly: Antibacterial activity against Staphylococcus aureus assessed as growth inhibition at 100 ug/well after 24 hrs by agar well diffusion method. Conditions: for zone of inhibition at 100 µg/disc: read-out: DIZ. The method, boiled down:
as §1

Assay [4] relates to Bacillus subtilis. In words: Antibacterial activity against Bacillus subtilis assessed as growth inhibition at 25 ug/well after 24 hrs by agar well diffusion method. Conditions: for zone of inhibition at 25 µg/disc: read-out: DIZ. The method in brief: as §1
Assay [5] relates to Bacillus subtilis. Briefly: Antibacterial activity against Bacillus subtilis assessed as growth inhibition at 50 ug/well after 24 hrs by agar well diffusion method. Conditions: for zone of inhibition at 50 µg/disc: read-out: DIZ. The method, boiled down: as §1
The test system of assay [6] is Bacillus subtilis. In words: Antibacterial activity against Bacillus subtilis assessed as growth inhibition at 100 ug/well after 24 hrs by agar well diffusion method. Conditions: for zone of inhibition at 100 µg/disc: read-out: DIZ. The method in brief:
as §1

The test system of assay [7] is Pseudomonas aeruginosa. In words: Antibacterial activity against Pseudomonas aeruginosa assessed as growth inhibition at 25 ug/well after 24 hrs by agar well diffusion method. Conditions: for zone of inhibition at 25 µg/disc: read-out: DIZ. The method, boiled down: as §1
In assay [8] the test system is Pseudomonas aeruginosa. Briefly: Antibacterial activity against Pseudomonas aeruginosa assessed as growth inhibition at 50 ug/well after 24 hrs by agar well diffusion method. Conditions: for zone of inhibition at 50 µg/disc: read-out: DIZ. The method in brief: as §1
Assay [9] relates to Pseudomonas aeruginosa. Briefly: Antibacterial activity against Pseudomonas aeruginosa assessed as growth inhibition at 100 ug/well after 24 hrs by agar well diffusion method. Conditions: for zone of inhibition at 100 µg/disc: read-out: DIZ. The method in brief: as §1
Assay [10] concerns Klebsiella pneumoniae. Briefly: Antibacterial activity against Klebsiella pneumoniae assessed as growth inhibition at 25 ug/well after 24 hrs by agar well diffusion method. Conditions: for zone of inhibition at 25 µg/disc: read-out: DIZ. The method, boiled down:
as §1

For assay [11], the system named is Klebsiella pneumoniae. In words: Antibacterial activity against Klebsiella pneumoniae assessed as growth inhibition at 50 ug/well after 24 hrs by agar well diffusion method. Conditions: for zone of inhibition at 50 µg/disc: read-out: DIZ. The method in brief:
as §1

For assay [12], the system named is Klebsiella pneumoniae. In words: Antibacterial activity against Klebsiella pneumoniae assessed as growth inhibition at 100 ug/well after 24 hrs by agar well diffusion method. Conditions: for zone of inhibition at 100 µg/disc: read-out: DIZ. The method in brief:
as §1

Assay [13] relates to Aspergillus niger. Briefly: Antifungal activity against Aspergillus niger assessed as inhibition of spore germination at 25 ug/well after 48 hrs by agar well diffusion method. Conditions: for zone of inhibition at 25 µg/disc: read-out: DIZ. The method, boiled down: (§2)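 Well diffusion using 6 mm bored wells loaded with DMSO solutions at three per-well amounts, with a DMSO negative control. Plates were held at 28 °C for 48 h, then zone of inhibition diameter was measured in mm. Runs were in duplicate and averaged.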

Assay [14] deals with Aspergillus niger. In words: Antifungal activity against Aspergillus niger assessed as inhibition of spore germination at 50 ug/well after 48 hrs by agar well diffusion method. Conditions: for zone of inhibition at 50 µg/disc: read-out: DIZ. The method, boiled down: as §2

The source made the active and inactive calls. The calls are words filed in the database; no cut-off is given here.

Turning to `Cc1ccc(-c2c[nH]c(Nc3cc(-c4ccc(C)cc4)n(-c4nc(-c5ccc(C)cc5)cs4)n3)n2)cc1`, the zone of inhibition at 25 µg/disc in the assay with Staphylococcus aureus [1] was found to be 12 mm; with Bacillus subtilis [4] it was 12 mm; in the assay on Pseudomonas aeruginosa [7] it was 6 mm; in the assay on Klebsiella pneumoniae [10], 13 mm; with Aspergillus niger [13] it was 16 mm. Also, the zone of inhibition at 50 µg/disc came to 14 mm with Staphylococcus aureus [2]; 13 mm in the assay with Bacillus subtilis [5]; 7 mm in the assay with Pseudomonas aeruginosa [8]; 14 mm in the assay with Klebsiella pneumoniae [11]; 17 mm in the assay with Aspergillus niger [14]. The zone of inhibition at 100 µg/disc came to 17 mm in the assay on Staphylococcus aureus [3], 16 mm with Bacillus subtilis [6], 10 mm with Pseudomonas aeruginosa [9] and 17 mm with Klebsiella pneumoniae [12].

In the case of `NC(=S)n1nc(Nc2nc(-c3ccccc3)c[nH]2)cc1-c1ccccc1`, the zone of inhibition at 25 µg/disc with Staphylococcus aureus [1] was determined as 18 mm; in the assay on Bacillus subtilis [4], 18 mm; with Pseudomonas aeruginosa [7], 10 mm; with Klebsiella pneumoniae [10], 19 mm; in the assay with Aspergillus niger [13], 19 mm. Further, the zone of inhibition at 50 µg/disc came to 20 mm in the assay on Staphylococcus aureus [2]; 20 mm in the assay with Bacillus subtilis [5]; 12 mm in the assay on Pseudomonas aeruginosa [8]; 20 mm with Klebsiella pneumoniae [11]; 20 mm in the assay with Aspergillus niger [14]. In addition, the zone of inhibition at 100 µg/disc in the assay with Staphylococcus aureus [3] amounted to 23 mm; with Bacillus subtilis [6], 22 mm; in the assay with Pseudomonas aeruginosa [9], 14 mm; in the assay on Klebsiella pneumoniae [12], 24 mm.

In the case of `NC(=S)n1nc(Nc2nc(-c3ccccc3)co2)cc1-c1ccccc1`, the zone of inhibition at 25 µg/disc with Staphylococcus aureus [1] worked out at 6 mm; with Bacillus subtilis [4], 7 mm; in the assay on Klebsiella pneumoniae [10] it was 7 mm; in the assay on Aspergillus niger [13], 8 mm. Also, the zone of inhibition at 50 µg/disc in the assay on Staphylococcus aureus [2] was 8 mm; in the assay on Bacillus subtilis [5], 9 mm; in the assay on Klebsiella pneumoniae [11], 9 mm; in the assay on Aspergillus niger [14] it was 9 mm. Also, the zone of inhibition at 100 µg/disc in the assay with Staphylococcus aureus [3] amounted to 10 mm; in the assay on Bacillus subtilis [6], 11 mm; with Klebsiella pneumoniae [12] it was 12 mm. Moreover, the “growth inhibition (GI)” value in the assay with Pseudomonas aeruginosa [7], in the assay with Pseudomonas aeruginosa [8] and in the assay on Pseudomonas aeruginosa [9] was “inactive” in each case.

On to `Cc1ccc(-c2coc(NC3=NN(C(N)=S)[C@@H](c4ccc(C)cc4)C3)n2)cc1`, for which the “growth inhibition (GI)” value in the assay with Staphylococcus aureus [1], with Staphylococcus aureus [2], with Staphylococcus aureus [3], in the assay with Bacillus subtilis [4], in the assay with Bacillus subtilis [5] and in the assay with Bacillus subtilis [6] was “inactive” each time. The “growth inhibition (GI)” value in the assay on Pseudomonas aeruginosa [7], in the assay on Pseudomonas aeruginosa [8], in the assay on Pseudomonas aeruginosa [9], in the assay on Klebsiella pneumoniae [10], in the assay on Klebsiella pneumoniae [11] and with Klebsiella pneumoniae [12] was “inactive” in each case. Moreover, in the assay with Aspergillus niger [13], the “growth inhibition (GI)” value was “inactive”. Besides, the zone of inhibition result with Aspergillus niger [14] was “inactive”.

With `NC(=S)N1N=C(Nc2nc(-c3ccc(Cl)cc3)co2)C[C@@H]1c1ccc(Cl)cc1`, the “growth inhibition (GI)” value in the assay on Staphylococcus aureus [1], in the assay on Staphylococcus aureus [2], in the assay with Staphylococcus aureus [3], in the assay on Bacillus subtilis [4], in the assay with Bacillus subtilis [5] and with Bacillus subtilis [6] was “inactive” in each case. Further, the “growth inhibition (GI)” value in the assay with Pseudomonas aeruginosa [7], in the assay on Pseudomonas aeruginosa [8], with Pseudomonas aeruginosa [9], in the assay with Klebsiella pneumoniae [10], with Klebsiella pneumoniae [11] and in the assay on Klebsiella pneumoniae [12] was “inactive” throughout. In addition, the “growth inhibition (GI)” value in the assay with Aspergillus niger [13] is “inactive”. In the assay on Aspergillus niger [14], the zone of inhibition entry was “inactive”.

Take `Cc1ccc(-c2c[nH]c(NC3=NN(C(N)=S)[C@@H](c4ccc(C)cc4)C3)n2)cc1`: the “growth inhibition (GI)” value in the assay on Staphylococcus aureus [1], in the assay on Staphylococcus aureus [2], with Staphylococcus aureus [3], with Bacillus subtilis [4], in the assay with Bacillus subtilis [5] and in the assay with Bacillus subtilis [6] was “inactive” each time. The “growth inhibition (GI)” value in the assay on Pseudomonas aeruginosa [7], with Pseudomonas aeruginosa [8], with Pseudomonas aeruginosa [9], in the assay with Klebsiella pneumoniae [10], in the assay on Klebsiella pneumoniae [11] and with Klebsiella pneumoniae [12] was “inactive” throughout. In the assay with Aspergillus niger [13], the “growth inhibition (GI)” value is “inactive”. Further, the zone of inhibition result with Aspergillus niger [14] is “inactive”.

Regarding `Clc1ccc(-c2coc(Nc3cc(-c4ccc(Cl)cc4)n(-c4nc(-c5ccc(Cl)cc5)cs4)n3)n2)cc1`, the zone of inhibition at 25 µg/disc turned out to be 17 mm with Staphylococcus aureus [1]; 16 mm with Bacillus subtilis [4]; 9 mm with Pseudomonas aeruginosa [7]; 17 mm with Klebsiella pneumoniae [10]; 11 mm in the assay on Aspergillus niger [13]. The zone of inhibition at 50 µg/disc amounted to 18 mm in the assay on Staphylococcus aureus [2]; 18 mm in the assay on Bacillus subtilis [5]; 10 mm in the assay with Pseudomonas aeruginosa [8]; 19 mm in the assay with Klebsiella pneumoniae [11]; 12 mm with Aspergillus niger [14]. In addition, the zone of inhibition at 100 µg/disc was 21 mm in the assay on Staphylococcus aureus [3], 21 mm in the assay on Bacillus subtilis [6], 13 mm in the assay with Pseudomonas aeruginosa [9] and 22 mm in the assay with Klebsiella pneumoniae [12].

Take `NC(=S)n1nc(Nc2nc(-c3ccc(Cl)cc3)co2)cc1-c1ccc(Cl)cc1`: the zone of inhibition at 25 µg/disc in the assay with Staphylococcus aureus [1] came out at 15 mm; with Bacillus subtilis [4], 15 mm; in the assay on Pseudomonas aeruginosa [7] it was 8 mm; in the assay with Klebsiella pneumoniae [10], 16 mm; in the assay with Aspergillus niger [13], 10 mm. Moreover, the zone of inhibition at 50 µg/disc in the assay on Staphylococcus aureus [2] was 17 mm; in the assay with Bacillus subtilis [5], 16 mm; in the assay on Pseudomonas aeruginosa [8], 9 mm; in the assay with Klebsiella pneumoniae [11], 17 mm; in the assay with Aspergillus niger [14] it was 11 mm. The zone of inhibition at 100 µg/disc with Staphylococcus aureus [3] turned out to be 19 mm; in the assay on Bacillus subtilis [6] it was 19 mm; with Pseudomonas aeruginosa [9], 12 mm; in the assay with Klebsiella pneumoniae [12], 20 mm.

As for `NC(=S)N1N=C(Nc2nc(-c3ccccc3)cs2)C[C@@H]1c1ccccc1`, the “growth inhibition (GI)” value in the assay on Staphylococcus aureus [1], in the assay with Staphylococcus aureus [2], in the assay on Staphylococcus aureus [3], in the assay on Bacillus subtilis [4], in the assay on Bacillus subtilis [5] and in the assay on Bacillus subtilis [6] was “inactive” in each case. For the same compound, the “growth inhibition (GI)” value with Pseudomonas aeruginosa [7], with Pseudomonas aeruginosa [8], in the assay with Pseudomonas aeruginosa [9], with Klebsiella pneumoniae [10], with Klebsiella pneumoniae [11] and in the assay with Klebsiella pneumoniae [12] was “inactive” in each case. The “growth inhibition (GI)” value with Aspergillus niger [13] is “inactive”. Besides, the zone of inhibition entry in the assay with Aspergillus niger [14] is “inactive”.

On to `NC(=S)n1nc(Nc2nc(-c3ccc(Cl)cc3)c[nH]2)cc1-c1ccc(Cl)cc1`, for which the zone of inhibition at 25 µg/disc in the assay on Staphylococcus aureus [1] is 21 mm; in the assay on Bacillus subtilis [4], 19 mm; in the assay with Pseudomonas aeruginosa [7] it was 11 mm; with Klebsiella pneumoniae [10] it was 20 mm; in the assay with Aspergillus niger [13] it was 22 mm. The zone of inhibition at 50 µg/disc is 23 mm in the assay with Staphylococcus aureus [2]; 21 mm in the assay on Bacillus subtilis [5]; 13 mm with Pseudomonas aeruginosa [8]; 22 mm in the assay with Klebsiella pneumoniae [11]; 24 mm in the assay with Aspergillus niger [14]. The zone of inhibition at 100 µg/disc in the assay with Staphylococcus aureus [3] came to 25 mm; in the assay on Bacillus subtilis [6], 23 mm; in the assay with Pseudomonas aeruginosa [9], 15 mm; with Klebsiella pneumoniae [12], 26 mm.

Consider `Cc1ccc(-c2csc(Nc3cc(-c4ccc(C)cc4)n(C(N)=S)n3)n2)cc1`, for which the zone of inhibition at 25 µg/disc in the assay with Staphylococcus aureus [1] was determined as 11 mm; in the assay with Bacillus subtilis [4], 10 mm; in the assay with Klebsiella pneumoniae [10] it was 11 mm; in the assay on Aspergillus niger [13] it was 12 mm. The zone of inhibition at 50 µg/disc is 13 mm with Staphylococcus aureus [2]; 12 mm in the assay with Bacillus subtilis [5]; 6 mm in the assay with Pseudomonas aeruginosa [8]; 13 mm in the assay with Klebsiella pneumoniae [11]; 13 mm in the assay on Aspergillus niger [14]. Further, the zone of inhibition at 100 µg/disc with Staphylococcus aureus [3] was 15 mm; with Bacillus subtilis [6], 14 mm; in the assay with Pseudomonas aeruginosa [9], 8 mm; in the assay with Klebsiella pneumoniae [12], 16 mm. For the same compound, the “growth inhibition (GI)” value in the assay on Pseudomonas aeruginosa [7] is “inactive”.
